Source: ChEMBL document CHEMBL3779838, “Inhibitory effect of flavonoids on human glutaminyl cyclase” (Bioorg Med Chem, 2016)

Assays:
[1] = biological target: T1, Glutaminyl-peptide cyclotransferase (Homo sapiens, UniProt Q16769); experiment: Inhibition of human recombinant glutaminyl cyclase expressed in Escherichia coli at 100 uM using H-Gln-Gln-H substrate measured for 15 mins by spectrophotometry relative to control
Target sequence in this assay (Q16769 29-361 limits assumed): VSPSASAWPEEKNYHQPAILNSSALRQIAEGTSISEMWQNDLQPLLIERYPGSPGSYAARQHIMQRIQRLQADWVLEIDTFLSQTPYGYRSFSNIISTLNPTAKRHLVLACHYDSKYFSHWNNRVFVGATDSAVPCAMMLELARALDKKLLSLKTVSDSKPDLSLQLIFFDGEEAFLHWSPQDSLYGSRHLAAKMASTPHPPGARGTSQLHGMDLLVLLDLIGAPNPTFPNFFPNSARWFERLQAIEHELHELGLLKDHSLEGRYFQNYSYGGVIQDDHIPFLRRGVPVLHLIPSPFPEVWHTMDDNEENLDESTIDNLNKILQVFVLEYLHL

[2] = biological target: T1, Glutaminyl-peptide cyclotransferase; experiment: Inhibition of human recombinant glutaminyl cyclase expressed in Escherichia coli using H-Gln-Gln-H substrate measured for 15 mins by spectrophotometry
In short: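 Recombinant hQC expressed in E. coli is tested in a glutamic acid dehydrogenase-coupled reaction: 0–4 mM H-Gln-Gln-H, 30 units/ml GDH, 0.5 mM NADH/H+, 15 mM α-ketoglutaric acid, 0.05 M Tris–HCl pH 8.0. Inhibitor is added at several concentrations with the enzyme to start the reaction, and A340 loss is read over 15 min. IC50 is read graphically from log concentration vs % inhibition. Triplicate.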
Target sequence in this assay (Q16769 whole entry): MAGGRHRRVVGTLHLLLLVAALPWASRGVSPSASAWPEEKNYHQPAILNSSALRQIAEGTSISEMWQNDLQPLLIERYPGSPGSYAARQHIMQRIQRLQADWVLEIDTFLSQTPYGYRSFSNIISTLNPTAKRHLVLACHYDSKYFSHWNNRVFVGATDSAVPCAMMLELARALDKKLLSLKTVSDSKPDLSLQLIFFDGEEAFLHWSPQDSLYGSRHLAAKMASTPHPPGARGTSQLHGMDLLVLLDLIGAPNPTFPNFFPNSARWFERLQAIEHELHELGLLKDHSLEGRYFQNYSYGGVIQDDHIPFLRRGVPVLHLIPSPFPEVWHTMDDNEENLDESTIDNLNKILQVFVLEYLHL

| inhibition [1] | IC50 [2] | SMILES |
| --- | --- | --- |
| 71.8% | 45.2 µM | O=c1cc(-c2ccc(O)cc2)oc2cc(O)ccc12 |
| 75.2% |  | O=c1cc(-c2ccc(O)cc2)oc2cc(O)cc(O)c12 |
| 75.2% |  | COc1ccc(-c2cc(=O)c3ccc(O)cc3o2)cc1 |
| 71.7% |  | COc1ccc(-c2cc(=O)c3c(O)cc(O)cc3o2)c(OC)c1 |
